From ChEMBL document CHEMBL1127457, “Nonpeptide renin inhibitors with good intraduodenal bioavailability and efficacy in dog” (J Med Chem, 1994)

Key:
Homo sapiens = species on record: Homo sapiens; conditions: Liver, Microsome
[1] = Partition coefficient (logD6.5); conditions: octanol/water, pH 6.5
[2] = Average peak plasma concentration of compound after 1 mg/kg intravenous administration to Ferret
[3] = Average peak plasma concentration of compound after 10 mg/kg intraduodenal administration to rat
Renin [4] = molecular target: T1, Renin (Rattus norvegicus, UniProt P08424); assay: (§1) Tested in vitro for its ability to inhibit the rat plasma renin; assay type: functional, cell-free
T1 sequence (P08424 whole entry): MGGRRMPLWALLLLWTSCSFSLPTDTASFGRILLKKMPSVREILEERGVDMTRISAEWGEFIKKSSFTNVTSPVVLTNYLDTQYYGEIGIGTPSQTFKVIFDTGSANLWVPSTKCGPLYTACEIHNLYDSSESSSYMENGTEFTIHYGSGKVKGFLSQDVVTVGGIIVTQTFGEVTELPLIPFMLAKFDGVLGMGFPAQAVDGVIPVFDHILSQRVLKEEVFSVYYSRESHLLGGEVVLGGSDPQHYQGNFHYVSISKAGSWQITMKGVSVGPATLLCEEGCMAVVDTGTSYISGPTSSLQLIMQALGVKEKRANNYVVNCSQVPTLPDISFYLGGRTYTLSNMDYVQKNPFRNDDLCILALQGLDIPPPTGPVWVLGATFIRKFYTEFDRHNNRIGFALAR
Outline: (§2)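 IC50 against renin in plasma from the named species (dog, ferret, human, rat); single determination in most cases.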

[5] = Partition coefficient (logD7.4); conditions: octanol/water, pH 7.4
[6] = Oral bioavailability in ferret; conditions: in vivo
[7] = Average area under curve for the compound at 10 mg/kg dose after intraduodenal administration to rat; conditions: in vivo
Renin [8] = molecular target: T2, Renin (Homo sapiens, UniProt P00797); assay: Tested in vitro for its ability to inhibit the human plasma renin; assay type: cell-free
T2 sequence (P00797 whole entry): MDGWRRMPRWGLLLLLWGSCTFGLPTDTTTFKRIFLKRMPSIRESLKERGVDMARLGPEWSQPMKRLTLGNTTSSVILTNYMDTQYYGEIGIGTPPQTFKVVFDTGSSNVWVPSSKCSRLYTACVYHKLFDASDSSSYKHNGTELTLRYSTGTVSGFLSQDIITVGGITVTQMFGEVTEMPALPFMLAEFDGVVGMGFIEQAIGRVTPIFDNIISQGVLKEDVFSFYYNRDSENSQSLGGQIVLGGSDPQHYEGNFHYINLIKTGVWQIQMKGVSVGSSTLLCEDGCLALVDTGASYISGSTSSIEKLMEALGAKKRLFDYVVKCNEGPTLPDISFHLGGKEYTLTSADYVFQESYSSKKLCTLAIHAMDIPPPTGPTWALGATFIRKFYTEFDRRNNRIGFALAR
Outline: as §2

Renin (Canis familiaris) [9] = assay: Tested in vitro for its ability to inhibit the dog plasma renin
[10] = Average area under curve for the compound at 1 mg/kg dose after intravenous administration to rat; conditions: in vivo
[11] = Average area under curve at 10 mg/kg dose after intraduodenal administration to Ferret; conditions: in vivo
[12] = Average peak plasma concentration of compound after 10 mg/kg intraduodenal administration to Ferret
[13] = Average peak plasma concentration of compound after 1 mg/kg intravenous administration to rat
[14] = Average area under curve for compound at 1 mg/kg dose intravenous administration to Ferret; conditions: in vivo
[15] = Oral bioavailability in rat; conditions: in vivo; for bioavailability: intraduodenal, 10 mg/kg
[16] = molecular target: Renin (Mustela putorius furo); assay: Tested in vitro for its ability to inhibit the ferret plasma renin
[17] = Oral bioavailability in dog (salt depleted); conditions: in vivo
[18] = Average area under curve at 10 mg/kg intraduodenal administration to salt depleted dog; conditions: in vivo
[19] = C(compound) was tested for percent […] bioavailability in rat; assay type: ADME, organism-based; conditions: in vivo, po
Outline: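 Intraduodenal rather than oral dosing: 10 mg/kg id, plus a 1 mg/kg iv bolus. Plasma drug levels were measured by renin-inhibition bioassay, which counts active metabolites as parent. Level–time data were fitted to a biexponential decay model to give AUC. Bioavailability is the dose-corrected AUCid/AUCiv for each experiment, given as mean ± SD of the mean; n=3 unless noted.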

[20] = Average peak plasma concentration of compound at 10 mg/kg intraduodenal administration in salt depleted dog
Canis familiaris [21] = assay: Mean arterial pressure response following 10 mg/kg intraduodenal administration to salt depleted dog; conditions: in vivo, other
[22] = Average area under curve at 1 mg/kg intravenous administration to salt depleted dog; conditions: in vivo
Canis familiaris [23] = assay: Mean arterial pressure response following 1 mg/kg intravenous administration to salt depleted dog; conditions: in vivo
[24] = Average peak plasma concentration of compound after 1 mg/kg intravenous administration in salt depleted dog
Renin [25] = molecular target: T1, Renin; assay: as §1; assay type: cell-free
Outline: as §2

[26] = molecular target: Renin (Mustela putorius furo); assay: Tested in vitro for its ability to inhibit the ferret plasma renin; remark: listed apart in the source
Renin (Canis familiaris) [27] = assay: Tested in vitro for its ability to inhibit the dog plasma renin; remark: listed apart in the source
Renin (Canis familiaris) [28] = assay: as above; remark: listed apart in the source
[29] = molecular target: Renin (Mustela putorius furo); assay: Tested in vitro for its ability to inhibit the ferret plasma renin; remark: listed apart in the source

logD [1]	Cmax ([2]; plasma)	Cmax ([3]; plasma)	logD [5]	bioavailability [6]	AUC [7]	IC50 (Renin [8])	IC50 (Renin (Canis familiaris) [9])	AUC [10]	AUC [11]	Cmax ([12]; plasma)	Cmax ([13]; plasma)	AUC [14]	bioavailability [15]	IC50 [16]	IC50 (Renin [25])	SMILES	Rate (nM min-1 (nM of cytochrome P450)-1) (Homo sapiens)	further results
3.3																CCCC[C@H](O[C@@H](Cc1ccccc1)C(=O)N1CCC(OCOC)CC1)C(=O)N[C@@H](CC1CCCCC1)[C@@H](O)C[C@H](C(=O)NCCCN1CCOCC1)C(C)C	4.26	
> 5	10000 ng/mL	4570 ng/mL	> 5	46%	6870 ng·h/mL	12 nM	75 nM	3130 ng·h/mL	14100 ng·h/mL	9120 ng/mL	6250 ng/mL	3030 ng·h/mL	21%	1000 nM		CCCC[C@H](N[C@@H](Cc1ccccc1)C(=O)N1CCC(OCOC)CC1)C(=O)N[C@@H](CC1CCCCC1)[C@@H](O)C[C@H](C(=O)NCc1ccccn1)C(C)C	3.52	IC50 (Renin [4]): > 10000 nM
> 5	3900 ng/mL	> 480 ng/mL	> 5	29%	> 850 ng·h/mL	13 nM		340 ng·h/mL	8220 ng·h/mL	5500 ng/mL	1310 ng/mL	2750 ng·h/mL	> 25%			CCCC[C@H](N[C@@H](Cc1ccccc1)C(=O)N1CCC(OCOC)CC1)C(=O)N[C@@H](CC1CCCCC1)[C@@H](O)C[C@H](C(=O)NCCN1CCCC1)C(C)C		
> 5	2840 ng/mL	910 ng/mL	> 5	51%	1220 ng·h/mL	3.9 nM	14 nM	242 ng·h/mL	9750 ng·h/mL	6500 ng/mL	680 ng/mL	1870 ng·h/mL		170 nM	3800 nM	CCCC[C@H](N[C@@H](Cc1ccccc1)C(=O)N1CCC(OCOC)CC1)C(=O)N[C@@H](CC1CCCCC1)[C@@H](O)C[C@H](C(=O)NCCN1CCOCC1)C(C)C	3.71	bioavailability [17]: 52%; AUC [18]: 6530 ng·h/mL; bioavailability [19]: 50%; Cmax ([20]; plasma): 1830 ng/mL; Arterial pressure (Canis familiaris [21]): 6449 % mmHg min; AUC [22]: 1260 ng·h/mL; Arterial pressure (Canis familiaris [23]): 2849 % mmHg min; Cmax ([24]; plasma): 7000 ng/mL
3.6	1830 ng/mL	140 ng/mL	3.6	20%	140 ng·h/mL	4.3 nM		212 ng·h/mL	1350 ng·h/mL	1180 ng/mL	1130 ng/mL	668 ng·h/mL	6%			CCCC[C@H](N[C@@H](Cc1ccccc1)C(=O)N1CCC(OCOC)CC1)C(=O)N[C@@H](CC1CCCCC1)[C@@H](O)C[C@H](C(=O)NCCC[N+]1([O-])CCOCC1)C(C)C		bioavailability [17]: < 19%; IC50 (Renin [4]): 6400 nM; IC50 [26]: 420 nM; AUC [18]: 1430 ng·h/mL; IC50 (Renin (Canis familiaris) [27]): 19 nM; Cmax ([20]; plasma): 420 ng/mL; Arterial pressure (Canis familiaris [21]): 6881 % mmHg min; AUC [22]: > 732 ng·h/mL; Arterial pressure (Canis familiaris [23]): 3707 % mmHg min; Cmax ([24]; plasma): > 5530 ng/mL
> 5			> 5	> 98%	3670 ng·h/mL			228 ng·h/mL	> 8170 ng·h/mL			827 ng·h/mL				CCCC[C@H](N[C@@H](Cc1ccccc1)C(=O)N1CCC(OCOC)CC1)C(=O)N[C@@H](CC1CCCCC1)[C@@H](O)C[C@H](C(=O)NCc1cccnc1)C(C)C	2.27	Cmax ([2]; in vivo): 3480 ng/mL; Cmax ([3]; in vivo): 2320 ng/mL; Cmax ([12]; in vivo): > 4920 ng/mL; Cmax ([13]; in vivo): 560 ng/mL; F ([15]; po): 160%
> 5	2980 ng/mL	600 ng/mL	> 5	63%	763 ng·h/mL	9.1 nM		215 ng·h/mL	16600 ng·h/mL	11500 ng/mL	340 ng/mL	2630 ng·h/mL	35%		2100 nM	CCCC[C@H](N[C@@H](Cc1ccccc1)C(=O)N1CCC(OCOC)CC1)C(=O)N[C@@H](CC1CCCCC1)[C@@H](O)C[C@H](C(=O)NCC(C)(C)N1CCOCC1)C(C)C	4.32	bioavailability [17]: 37%; IC50 (Renin (Canis familiaris) [28]): 14 nM; AUC [18]: 6970 ng·h/mL; Cmax ([20]; plasma): 1600 ng/mL; Arterial pressure (Canis familiaris [21]): 8525 % mmHg min; AUC [22]: 1840 ng·h/mL; Arterial pressure (Canis familiaris [23]): 7589 % mmHg min; IC50 [29]: 120 nM; Cmax ([24]; plasma): 7560 ng/mL
> 5	3600 ng/mL	360 ng/mL	> 5	33%	570 ng·h/mL	14 nM		352 ng·h/mL	5680 ng·h/mL	3730 ng/mL	1000 ng/mL	1680 ng·h/mL	15%			CCCC[C@H](N[C@@H](Cc1ccccc1)C(=O)N1CCC(OCOC)CC1)C(=O)N[C@@H](CC1CCCCC1)[C@@H](O)C[C@H](C(=O)NCCN1CCCCC1)C(C)C	4.52	
4.07	320 ng/mL		4.11	7%		3.8 nM			54.8 ng·h/mL	110 ng/mL		71.3 ng·h/mL				CCCC[C@H](N[C@@H](Cc1ccccc1)C(=O)N1CCC(OCOC)CC1)C(=O)N[C@@H](CC1CCCCC1)[C@@H](O)C[C@H](C(=O)NCCNc1noc(N)n1)C(C)C		
3.9				75%	235 ng·h/mL			66.7 ng·h/mL	6800 ng·h/mL			902 ng·h/mL	36.3%			CCCC[C@H](N[C@@H](Cc1ccccc1)C(=O)N1CCC(OCOC)CC1)C(=O)N[C@@H](CC1CCCCC1)[C@@H](O)C[C@H](C(=O)NCCCN1CCOCC1)C(C)C	4.14	bioavailability [17]: 57%; Cmax ([2]; in vivo): 1550 ng/mL; Cmax ([3]; in vivo): 190 ng/mL; AUC [18]: 4000 ng·h/mL; Cmax ([20]; in vivo): 1260 ng/mL; Arterial pressure (Canis familiaris [21]): 10803 % mmHg min; AUC [22]: 693 ng·h/mL; Cmax ([12]; in vivo): 4620 ng/mL; Arterial pressure (Canis familiaris [23]): 8356 % mmHg min; Cmax ([24]; in vivo): 4700 ng/mL
> 5		460 ng/mL	> 5		760 ng·h/mL	7.8 nM	59 nM	653 ng·h/mL			2480 ng/mL		11%	940 nM	10000 nM	CCCC[C@H](N[C@@H](Cc1ccccc1)C(=O)N1CCC(OCOC)CC1)C(=O)N[C@@H](CC1CCCCC1)[C@@H](O)C[C@H](C(=O)NCc1ccncc1)C(C)C	0.78	
4.1		190 ng/mL	4.2		94.8 ng·h/mL	6.1 nM		318 ng·h/mL			810 ng/mL		2%			CCCC[C@H](N[C@@H](Cc1ccccc1)C(=O)N1CCC(OCOC)CC1)C(=O)N[C@@H](CC1CCCCC1)[C@@H](O)C[C@H](C(=O)NCCNc1n[nH]c(N)n1)C(C)C		
							24 nM							330 nM	7300 nM	CCCC[C@H](N[C@@H](Cc1ccccc1)C(=O)N1CCC(OCOC)CC1)C(=O)N[C@@H](CC1CCCCC1)[C@@H](O)C[C@H](C(=O)NCCCn1ccnc1)C(C)C		
						9.4 nM	33 nM							510 nM	7000 nM	CCCC[C@H](N[C@@H](Cc1ccccc1)C(=O)N1CCC(OCOC)CC1)C(=O)N[C@@H](CC1CCCCC1)[C@@H](O)C[C@H](C(=O)NCCc1ccccn1)C(C)C		
